Results of several laboratories.
Compare with care: the assays were run in different laboratories.
PPO3: PPO3 (Agaricus bisporus, UniProt C7FF04)
CNR1: Cannabinoid receptor 1 (CNR1, Homo sapiens, UniProt P21554)

`COc1cc(/C=C/C(=O)O)ccc1OCc1cn(CC(=O)Nc2ccc(Cl)cc2)nn1` gave an inhibition of 12.3% (PPO3; enzyme activity, inhibitor; 40 µM).
`CCCCC/C=C\[C@H](C)/C=C\C/C=C\Cc1ccccc1CCCC(=O)OC(CO)CO` gave an Emax of 10% (CNR1; β-arrestin recruitment, agonist).
For `COc1cc(/C=C/C(=O)O)ccc1OCc1cn(CC(=O)Nc2ccccc2Cl)nn1`, the inhibition was 16.2% (PPO3; enzyme activity, inhibitor; 40 µM).
The inhibition of `c1cncc([C@@H]2CCCN2)c1` is reported as 88.1% (Neuronal acetylcholine receptor; alpha4/beta2 (Rattus norvegicus, UniProt P09483+P12390); ligand displacement, radioligand; 50 µM).
For `CCCCC/C=C\C/C=C\C/C=C\Cc1ccccc1CCCC(=O)N[C@H](C)CO`, the Emax was 80% (CNR1; β-arrestin recruitment, agonist).
With `CC(C)CC(=O)OC[C@H]1O[C@@](C#N)(c2ccc3c(N)ncnn23)[C@H](O)[C@@H]1O` the inhibition was -4% (CNR1; cell-free assay; 20 µM).
For `[2H]c1c([2H])c([C@]2([2H])CCCN2C(=O)C(C)(C)Oc2ccc3cn[nH]c3c2)c([2H])c([2H])c1C([2H])([2H])[2H]`, the remaining binding was 100% (Mitogen-activated protein kinase kinase kinase 3 (MAP3K3, Homo sapiens, UniProt Q99759); binding, competition with immobilised ligand; 1 µM).
For `COc1cc2c3c(c1OC)-c1c(cccc1OC)CC3N(C)CC2` (racemic), the inhibition was 42% (5-hydroxytryptamine receptor 2A (HTR2A, Homo sapiens, UniProt P28223); ligand displacement, radioligand; 10 µM).
With `CN1CCC[C@H]1c1cccnc1` the inhibition was -19.9% (Histamine H4 receptor (HRH4, Homo sapiens, UniProt Q9H3N8); ligand displacement; 50 µM).
The Emax of `CCCCCc1ccccc1C/C=C\C/C=C\C/C=C\CCCC(=O)N[C@H](C)CO` is reported as 42% (CNR1; β-arrestin recruitment, agonist).
`COc1cc(/C=C/C(=O)O)ccc1OCc1cn(CC(=O)Nc2ccccc2C)nn1` gave an inhibition of 16% (PPO3; enzyme activity, inhibitor; 40 µM).
`CCCCC/C=C\C/C=C\C/C=C\C/C=C\CCCC(=O)OC(CO)CO` gave an Emax of 96% (CNR1; β-arrestin recruitment, agonist).
The inhibition of `COc1cc(/C=C/C(=O)O)ccc1OCc1cn(CC(=O)Nc2cccc([N+](=O)[O-])c2)nn1` is reported as 12.1% (PPO3; enzyme activity, inhibitor; 40 µM).
